Data taken from ChEMBL document CHEMBL4689842, “EUbOPEN Chemogenomics Library wave 1” (2021).

Experiments:
Type in all cases: toxicity, cell-based
Fibroblast [1] = test: Multiplex assay against human fibroblast
In short: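 On a CQ1 microscope at 37°C and 5% CO2, live cells were imaged after compound addition. They had been stained at seeding with Hoechst33342, BioTracker Green Microtubule Cytoskeleton Dye, MitoTracker Red and Annexin V Alexa Fluor 680. CellPathfinder machine-learning gating assigned cells to Hoechst high-intensity objects or normal cells, normal cells to healthy, pyknosed or fragmented nuclei, and pyknosed cells to mitotic or apoptotic. Tubulin, mitochondrial-mass and membrane-permeability phenotypes are per cents of healthy-nucleus cells.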

Fibroblast [2] = test: Incucyte cell viability with human fibroblast; conditions: 10 µM, compound concentration 10 uM; also: filed as whole numbers so only -1 and 0 and 1 occur
U2OS = test: Incucyte cell viability with U2OS; conditions: human, 10 µM, compound concentration 10 uM; also: filed as whole numbers so only -1 and 0 and 1 occur
[3] = 24 h, 10 µM, compound concentration 10 uM, replicate 1
[4] = 24 h, 10 µM, compound concentration 10 uM, replicate 2
[5] = 48 h, 1 µM, compound concentration 1 uM, replicate 1
[6] = 48 h, 1 µM, compound concentration 1 uM, replicate 2
[7] = 48 h, 10 µM, compound concentration 10 uM, replicate 1
[8] = 48 h, 10 µM, compound concentration 10 uM, replicate 2
[9] = 6 h, replicate number 1, timepoint 6 hours
[10] = 12 h, replicate number 1, timepoint 12 hours
[11] = 18 h, replicate number 1, timepoint 18 hours
[12] = 24 h, replicate number 1, timepoint 24 hours

SMILES: COc1ccc(NS(=O)(=O)c2sc3ccc(Cl)cc3c2C)cc1N1CCNCC1.Cl
- Population Mitochondria Different-Phenotype (%) (Fibroblast [1]; [3]): 50%
- Population Mitotic Cells (%) (Fibroblast [1]; [3]): 27%
- Population Normal (%) (Fibroblast [1]; [3]): 74%
- Population Pyknosed Nuclei (%) (Fibroblast [1]; [3]): 25%
- Population Tubulin-Different-Phenotype (%) (Fibroblast [1]; [3]): 80%
- Total Cell Count (Fibroblast [1]; [3]): 226
- Population Apoptotic (%) (Fibroblast [1]; [4]): 68%
- Population Fragmented Nuclei (%) (Fibroblast [1]; [4]): 16%
- Population Healthy Nuclei (%) (Fibroblast [1]; [4]): 47%
- Population Hoechst High Intensity Objects (%) (Fibroblast [1]; [4]): 2%
- Population Membrane Permeable-Phenotype (%) (Fibroblast [1]; [4]): 55%
- Population Mitochondria Different-Phenotype (%) (Fibroblast [1]; [4]): 97%
- Population Mitotic Cells (%) (Fibroblast [1]; [4]): 32%
- Population Normal (%) (Fibroblast [1]; [4]): 97%
- Population Pyknosed Nuclei (%) (Fibroblast [1]; [4]): 35%
- Population Tubulin-Different-Phenotype (%) (Fibroblast [1]; [4]): 91%
- Total Cell Count (Fibroblast [1]; [4]): 51
- Population Apoptotic (%) (Fibroblast [1]; [5]): 66%
- Population Fragmented Nuclei (%) (Fibroblast [1]; [5]): 38%
- Population Healthy Nuclei (%) (Fibroblast [1]; [5]): 47%
- Population Hoechst High Intensity Objects (%) (Fibroblast [1]; [5]): 20%
- Population Membrane Permeable-Phenotype (%) (Fibroblast [1]; [5]): 17%
- Population Mitochondria Different-Phenotype (%) (Fibroblast [1]; [5]): 0%
- Population Mitotic Cells (%) (Fibroblast [1]; [5]): 33%
- Population Normal (%) (Fibroblast [1]; [5]): 79%
- Population Pyknosed Nuclei (%) (Fibroblast [1]; [5]): 14%
- Population Tubulin-Different-Phenotype (%) (Fibroblast [1]; [5]): 21%
- Total Cell Count (Fibroblast [1]; [5]): 134
- Population Apoptotic (%) (Fibroblast [1]; [6]): 100%
- Population Fragmented Nuclei (%) (Fibroblast [1]; [6]): 53%
- Population Healthy Nuclei (%) (Fibroblast [1]; [6]): 45%
- Population Hoechst High Intensity Objects (%) (Fibroblast [1]; [6]): 25%
- Population Membrane Permeable-Phenotype (%) (Fibroblast [1]; [6]): 9%
- Population Mitochondria Different-Phenotype (%) (Fibroblast [1]; [6]): 1%
- Population Mitotic Cells (%) (Fibroblast [1]; [6]): 0%
- Population Normal (%) (Fibroblast [1]; [6]): 74%
- Population Pyknosed Nuclei (%) (Fibroblast [1]; [6]): 1%
- Population Tubulin-Different-Phenotype (%) (Fibroblast [1]; [6]): 49%
- Total Cell Count (Fibroblast [1]; [6]): 219
- Population Apoptotic (%) (Fibroblast [1]; [7]): 86%
- Population Fragmented Nuclei (%) (Fibroblast [1]; [7]): 33%
- Population Healthy Nuclei (%) (Fibroblast [1]; [7]): 44%
- Population Hoechst High Intensity Objects (%) (Fibroblast [1]; [7]): 42%
- Population Membrane Permeable-Phenotype (%) (Fibroblast [1]; [7]): 10%
- Population Mitochondria Different-Phenotype (%) (Fibroblast [1]; [7]): 46%
- Population Mitotic Cells (%) (Fibroblast [1]; [7]): 13%
- Population Normal (%) (Fibroblast [1]; [7]): 57%
- Population Pyknosed Nuclei (%) (Fibroblast [1]; [7]): 21%
- Population Tubulin-Different-Phenotype (%) (Fibroblast [1]; [7]): 73%
- Total Cell Count (Fibroblast [1]; [7]): 191
- Population Apoptotic (%) (Fibroblast [1]; [8]): 93%
- Population Fragmented Nuclei (%) (Fibroblast [1]; [8]): 34%
- Population Healthy Nuclei (%) (Fibroblast [1]; [8]): 26%
- Population Hoechst High Intensity Objects (%) (Fibroblast [1]; [8]): 24%
- Population Membrane Permeable-Phenotype (%) (Fibroblast [1]; [8]): 22%
- Population Mitochondria Different-Phenotype (%) (Fibroblast [1]; [8]): 54%
- Population Mitotic Cells (%) (Fibroblast [1]; [8]): 6%
- Population Normal (%) (Fibroblast [1]; [8]): 75%
- Population Pyknosed Nuclei (%) (Fibroblast [1]; [8]): 39%
- Population Tubulin-Different-Phenotype (%) (Fibroblast [1]; [8]): 72%
- Total Cell Count (Fibroblast [1]; [8]): 111
- Growth Rate (Fibroblast [2]; 0 h, replicate number 1, timepoint 0 hours): 1
- Growth Rate (Fibroblast [2]; [9]): 1
- Growth Rate (Fibroblast [2]; 6 h, replicate number 2, timepoint 6 hours): 0
- Growth Rate (Fibroblast [2]; [10]): 0
- Growth Rate (Fibroblast [2]; [11]): 0
- Growth Rate (Fibroblast [2]; [12]): 0
- Growth Rate (U2OS; [9]): 0
- Growth Rate (U2OS; [10]): 0
- Growth Rate (U2OS; [11]): 0
- Growth Rate (U2OS; [12]): 0
